Laboratory results as given in ChEMBL document CHEMBL3414427, “Structure-activity relationships of 3-O-β-chacotriosyl ursolic acid derivatives as novel H5N1 entry inhibitors” (Eur J Med Chem, 2015).
Active and inactive are the calls of the source. The calls are words filed in the database; no cut-off is given here.

Key:
[1] = Cytotoxicity against MDCK cells; format: cell-based, Canis lupus familiaris; conditions: dog
In short: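 MDCK cells (ATCC) grown in DMEM containing glutamine, supplemented with 10% fetal calf serum. CC50 is the mean of three independent assays.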

cells = format: functional, cell-based, Influenza A virus (A/Thailand/Kan353/2004(H5N1)); conditions: Influenza A virus, MDCK, 48 h
[2] = tested on: Vesicular stomatitis virus; assay: Antiviral activity against VSV-G enveloped pseudovirus; format: functional, organism-based
In short: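 VSV-G pseudotyped particles (negative control), incubated with compound instead of H5N1 pseudovirus. MDCK cells (ATCC; DMEM with glutamine plus 10% FCS), seeded at 10⁴/well and grown overnight, then infected and incubated a further 48 h. Cells were PBS-washed and lysed, and luciferase activity was read by luminometer after adding substrate.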

[3] = molecular target: Neuraminidase (Influenza A virus) (UniProt A5Z252); assay: Inhibition of Influenza A virus (H5N1) neuraminidase N1 at 20 microg/ml after 30 mins by fluorescence based assay
In short: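 Fluorescence-based kit assay with purified N1-type neuraminidase in detection buffer. Test compound was added, then neuraminidase substrate. Incubated at 37 °C for 30 min; fluorescence read at excitation 340 nm and emission 535 nm.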

Row | SMILES | CC50 [1] [µM] | IC50 (cells) [µM] | inhibition [2] | inhibition [3]
1 | O=C(NCCN1CCCCC1)c1cc(F)cc(C(F)(F)F)c1 | 1480 | 4.45 |  | 
2 | C=C(C)[C@@H]1CC[C@]2(C(=O)OC)CC[C@]3(C)[C@H](CC[C@@H]4[C@@]5(C)CC[C@H](O[C@@H]6O[C@H](CO)[C@@H](O[C@@H]7O[C@@H](C)[C@H](O)[C@@H](O)[C@H]7O)[C@H](O)[C@H]6O[C@@H]6O[C@@H](C)[C@H](O)[C@@H](O)[C@H]6O)C(C)(C)[C@@H]5CC[C@]43C)[C@H]12 | 33.9 | 2.08 |  | 
3 | CCOC(=O)[C@]12CC[C@@H](C)[C@H](C)[C@H]1C1=CC[C@@H]3[C@@]4(C)CC[C@H](O[C@@H]5O[C@H](CO)[C@@H](O[C@@H]6O[C@@H](C)[C@H](O)[C@@H](O)[C@H]6O)[C@H](O)[C@H]5O[C@@H]5O[C@@H](C)[C@H](O)[C@@H](O)[C@H]5O)C(C)(C)[C@@H]4CC[C@@]3(C)[C@]1(C)CC2 | 19.1 | 1.16 |  | 
4 | C=CCOC(=O)[C@]12CC[C@@H](C)[C@H](C)[C@H]1C1=CC[C@@H]3[C@@]4(C)CC[C@H](O[C@@H]5O[C@H](CO)[C@@H](O[C@@H]6O[C@@H](C)[C@H](O)[C@@H](O)[C@H]6O)[C@H](O)[C@H]5O[C@@H]5O[C@@H](C)[C@H](O)[C@@H](O)[C@H]5O)C(C)(C)[C@@H]4CC[C@@]3(C)[C@]1(C)CC2 | 21.8 | 34 |  | 
5 | COC(=O)[C@@]1(C)CC[C@]2(C)CC[C@]3(C)C(=CC(=O)[C@@H]4[C@@]5(C)CC[C@H](O[C@@H]6O[C@H](CO)[C@@H](O[C@@H]7O[C@@H](C)[C@H](O)[C@@H](O)[C@H]7O)[C@H](O)[C@H]6O[C@@H]6O[C@@H](C)[C@H](O)[C@@H](O)[C@H]6O)C(C)(C)[C@@H]5CC[C@]43C)[C@@H]2C1 | 17.1 | 4.93 |  | 
6 | CCCOC(=O)[C@]12CC[C@@H](C)[C@H](C)[C@H]1C1=CC[C@@H]3[C@@]4(C)CC[C@H](O[C@@H]5O[C@H](CO)[C@@H](O[C@@H]6O[C@@H](C)[C@H](O)[C@@H](O)[C@H]6O)[C@H](O)[C@H]5O[C@@H]5O[C@@H](C)[C@H](O)[C@@H](O)[C@H]5O)C(C)(C)[C@@H]4CC[C@@]3(C)[C@]1(C)CC2 | 19.2 | 2.3 |  | 
7 | COC(=O)[C@]12CC[C@@H](C)[C@H](C)[C@H]1C1=CC[C@@H]3[C@@]4(C)CC[C@@H](O[C@@H]5O[C@H](CO)[C@@H](O[C@@H]6O[C@@H](C)[C@H](O)[C@@H](O)[C@H]6O)[C@H](O)[C@H]5O[C@@H]5O[C@@H](C)[C@H](O)[C@@H](O)[C@H]5O)C(C)(C)[C@@H]4CC[C@@]3(C)[C@]1(C)CC2 | > 200 | 1.33 | inactive | inactive
8 | CNC(=O)[C@]12CC[C@@H](C)[C@H](C)[C@H]1C1=CC[C@@H]3[C@@]4(C)CC[C@H](O[C@@H]5O[C@H](CO)[C@@H](O[C@@H]6O[C@@H](C)[C@H](O)[C@@H](O)[C@H]6O)[C@H](O)[C@H]5O[C@@H]5O[C@@H](C)[C@H](O)[C@@H](O)[C@H]5O)C(C)(C)[C@@H]4CC[C@@]3(C)[C@]1(C)CC2 | > 200 | 22.5 |  | 
9 | COC(=O)[C@]12CCC(C)(C)C[C@H]1C1=CC[C@@H]3[C@@]4(C)CC[C@H](O[C@@H]5O[C@H](CO)[C@@H](O[C@@H]6O[C@@H](C)[C@H](O)[C@@H](O)[C@H]6O)[C@H](O)[C@H]5O[C@@H]5O[C@@H](C)[C@H](O)[C@@H](O)[C@H]5O)C(C)(C)[C@@H]4CC[C@@]3(C)[C@]1(C)CC2 | 16.9 | 3.74 |  | 
10 | C[C@H]1[C@H](C)CC[C@]2(C(=O)O)CC[C@]3(C)C(=CC[C@@H]4[C@@]5(C)CC[C@H](O[C@@H]6O[C@H](CO)[C@@H](O[C@@H]7O[C@@H](C)[C@H](O)[C@@H](O)[C@H]7O)[C@H](O)[C@H]6O[C@@H]6O[C@@H](C)[C@H](O)[C@@H](O)[C@H]6O)C(C)(C)[C@@H]5CC[C@]43C)[C@H]12 | 26.2 | 10.1 |  | 
11 | C[C@H]1[C@H](C)CC[C@]2(C(=O)OC3CCCC3)CC[C@]3(C)C(=CC[C@@H]4[C@@]5(C)CC[C@H](O[C@@H]6O[C@H](CO)[C@@H](O[C@@H]7O[C@@H](C)[C@H](O)[C@@H](O)[C@H]7O)[C@H](O)[C@H]6O[C@@H]6O[C@@H](C)[C@H](O)[C@@H](O)[C@H]6O)C(C)(C)[C@@H]5CC[C@]43C)[C@H]12 | 24.2 | 4.91 |  | 
12 | CCCCCOC(=O)[C@]12CC[C@@H](C)[C@H](C)[C@H]1C1=CC[C@@H]3[C@@]4(C)CC[C@H](O[C@@H]5O[C@H](CO)[C@@H](O[C@@H]6O[C@@H](C)[C@H](O)[C@@H](O)[C@H]6O)[C@H](O)[C@H]5O[C@@H]5O[C@@H](C)[C@H](O)[C@@H](O)[C@H]5O)C(C)(C)[C@@H]4CC[C@@]3(C)[C@]1(C)CC2 | 20.1 | 3.72 |  | 
13 | COC(=O)[C@]12CC[C@@H](C)[C@H](C)[C@H]1C1=CC(=O)[C@@H]3[C@@]4(C)CC[C@H](O[C@@H]5O[C@H](CO)[C@@H](O[C@@H]6O[C@@H](C)[C@H](O)[C@@H](O)[C@H]6O)[C@H](O)[C@H]5O[C@@H]5O[C@@H](C)[C@H](O)[C@@H](O)[C@H]5O)C(C)(C)[C@@H]4CC[C@@]3(C)[C@]1(C)CC2 | 38.4 | 5.68 |  | 
14 | C[C@H]1[C@H](C)CC[C@]2(C(=O)N(C)C)CC[C@]3(C)C(=CC[C@@H]4[C@@]5(C)CC[C@H](O[C@@H]6O[C@H](CO)[C@@H](O[C@@H]7O[C@@H](C)[C@H](O)[C@@H](O)[C@H]7O)[C@H](O)[C@H]6O[C@@H]6O[C@@H](C)[C@H](O)[C@@H](O)[C@H]6O)C(C)(C)[C@@H]5CC[C@]43C)[C@H]12 | 48.6 | 0.98 | inactive | inactive
15 | COC(=O)[C@]12CC[C@@H](C)[C@H](C)[C@H]1C1=CC[C@@H]3[C@@]4(C)CC[C@H](O[C@@H]5O[C@H](CO)[C@@H](O[C@@H]6O[C@@H](C)[C@H](O)[C@@H](O)[C@H]6O)[C@H](O)[C@H]5O[C@@H]5O[C@@H](C)[C@H](O)[C@@H](O)[C@H]5O)C(C)(C)[C@@H]4CC[C@@]3(C)[C@]1(C)CC2 | 13 | 1.02 | inactive | inactive
16 | CCN(CC)C(=O)[C@]12CC[C@@H](C)[C@H](C)[C@H]1C1=CC[C@@H]3[C@@]4(C)CC[C@H](O[C@@H]5O[C@H](CO)[C@@H](O[C@@H]6O[C@@H](C)[C@H](O)[C@@H](O)[C@H]6O)[C@H](O)[C@H]5O[C@@H]5O[C@@H](C)[C@H](O)[C@@H](O)[C@H]5O)C(C)(C)[C@@H]4CC[C@@]3(C)[C@]1(C)CC2 | 47 | 1.41 |  | 
